# Bioassay records: PubChem, Broad Institute
# S100A4 MyoIIA: inhibitors of S100A4-myosin IIA peptide binding, primary screen, biochemical, fluorescence polarization, TAMRA-MyoIIA peptide | AID 652163, 2013 | inhibition, % at 10.7 µM | actives 0.14% (n = 360,000);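 active means mean inhibition of at least 70% across replicates, with every replicate also reaching that level; inconclusive means mean inhibition reaches 70% but some replicates fall short; inactive means mean inhibition below 70%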
# Target sequence (P26447 whole entry, looked up): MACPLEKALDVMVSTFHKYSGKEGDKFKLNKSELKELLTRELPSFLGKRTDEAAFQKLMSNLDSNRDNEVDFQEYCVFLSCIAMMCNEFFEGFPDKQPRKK
#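 Material: human S100A4 monomer with TAMRA-labelled myosin IIA peptide; buffer or medium: HEPES pH 7.2 with CaCl2, KCl, NaCl, DTT, Triton; compound dosing: one concentration per compound; schedule: 5 min incubation before reading; benchmarks: neutral control DMSO, positive control TFP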
# DENV2 CPE: inhibitors of DENV2 cytopathic effect, primary screen, cell-based, plate reader, single concentration; DENV2-infected cells, cytopathic effect rescue; CPE inhibition, % at 9.99 µM; actives 1.7% (n = 350,000); in the data active means CPE inhibition above about 20%, passing the limit was not always enough; inconclusive means no clear call, values can overlap the other calls; tested in BHK-21 cells
# E-selectin induc: E-selectin induction in HUVECs, primary screen, imaging, HUVEC, immunofluorescence imaging, single point; AID 686992, 2013; P16581; normalized: neutral wells 0, TNF-alpha wells 100; actives 0.37% (n = 260,000); activation, % at 7.58 µM;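 active means mean E-selectin-positive cell signal at least 10% of the positive control, reached in at least 60% of replicates, without over 20% cell loss; inconclusive means no rule given, readout overlaps actives, possibly toxicity-flagged; inactive means the rest, including those meeting only one limit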
#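 Material: HUVEC primary endothelial cells; Amount: 3,000 cells per well; Dosing: single concentration; Medium: EGM-2 growth medium on 0.1% gelatin-coated wells; Read-out basis: percent E-selectin-positive cells; Signal: immunofluorescence imaging; Control set: TNF-alpha, DMSO.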
# Xi reactivation: activators of inactive X chromosome reactivation, primary screen, imaging, XiGFP fibroblasts, GFP high-content imaging, set 2; AID 743238, 2013; activation, % at 7.58 µM; XiGFP mouse fibroblasts, % GFP-positive cells imaging, 3 d; cells co-treated with 5-aza-dC sensitizer; scaled so ellipticine positive control = 100%; actives 0.055% (n = 360,000);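 active means mean normalized replicate activation at least 10% and every replicate at or above 10%; inconclusive means only one of the two criteria met; inactive means mean below 10% and not all replicates reach 10%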
#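 Material: XiGFP fibroblasts, SV40-immortalized. Buffer or medium: DMEM plus 5-aza-dC sensitizer. Compound: single concentration per compound, delivered by pin transfer. Times: 3 days compound exposure. Controls: ellipticine 6 µM.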
# A number is an active result; - = inactive; ? = inconclusive; . = not tested or not shown; ! = not active in a repeat. An excerpt weighted towards active compounds, which were near 2% of everything screened.
SMILES,S100A4 MyoIIA,DENV2 CPE,E-selectin induc,Xi reactivation
Cn1cnc(CCNC(=O)C[C@@H]2CC[C@@H]3[C@H](COC[C@@H](O)CN3C(=O)C3CC3)O2)c1,-,?,-,-
CCCC(NCC(=O)Nc1cc(S(=O)(=O)N2CCOCC2)ccc1OC)c1ccccc1 (stereo not drawn),-,-,.,-
COCC(=O)NCc1ccc2c(c1)cc(C)n2C,-,-,.,-
Cc1ccc(Oc2nc3ccccn3c(=O)c2/C=C(\C#N)C(=O)Nc2c(C)n(C)n(-c3ccccc3)c2=O)cc1,.,.,.,-
CCN(CC(=O)Nc1c(F)cccc1F)C(=O)c1cccc(S(=O)(=O)NCc2ccccc2)c1,-,80,-,-
C[C@@H]1CCCCO[C@H](CN(C)S(=O)(=O)c2ccccc2)[C@@H](C)CN([C@@H](C)CO)C(=O)c2cc(NC(=O)CCCN(C)C)ccc2O1,-,110.6,-,-
O=C(Nc1nnc(Cc2ccccc2F)s1)c1ccccc1Cl,-,78.0,-,-
O=C(CN1CCOCC1)NCC[C@@H]1CC[C@@H](NC(=O)Nc2ccc(F)cc2)[C@@H](CO)O1,-,24,-,-
C[C@H]1CN([C@@H](C)CO)C(=O)Cc2cc(NC(=O)c3ccncc3)ccc2O[C@H]1CN(C)C(=O)Nc1ccc(C(F)(F)F)cc1,?,-,33,-
CCc1ccc(NC(=O)C(C)OC(=O)c2ccc(N3CCCC3)c([N+](=O)[O-])c2)cc1 (stereo not drawn),-,-,26,-
Cc1cccc2c1NC1(CCCC1)CC2C (stereo not drawn),-,-,188,-
CCOc1ccccc1NC(=O)CN1CCC(C(=O)c2ccc(OC)cc2)CC1,-,-,-,-
COCC(=O)N(C)C[C@H]1Oc2ncc(-c3ccccc3OC)cc2C(=O)N([C@@H](C)CO)C[C@@H]1C,-,21,-,-
Cc1ccccc1S(=O)(=O)NCC[C@@H]1CC[C@H](NC(=O)C2CCCC2)[C@@H](CO)O1,-,22.9,-,-
C/C=C/c1ccc([C@H]2[C@H]3CN(S(=O)(=O)c4cccc(F)c4)CC(=O)N3[C@H]2CO)cc1,-,30,-,-
CCn1cc(C(=O)NC(C)CCc2ccccc2)c(=O)c2cc(S(=O)(=O)N(C)C)ccc21 (stereo not drawn),-,50.6,-,-
O=C1NC(=O)/C(=C/c2cc3c(cc2Br)OCO3)S1,-,22,-,-
COc1ccc(OC)c2sc(NC(=O)C3CC3)nc12,-,-,-,-
COc1cc(C(=O)NCC(=O)NNC(=O)C2COc3ccccc3O2)cc(OC)c1OC (stereo not drawn),-,-,152,-
COC(=O)c1ccccc1NC(=O)c1cc(C)no1,-,-,?,-
C[C@@H]1CN([C@H](C)CO)C(=O)c2cc(NC(=O)C3CCCCC3)ccc2O[C@@H]1CN(C)S(C)(=O)=O,-,24,-,-
COc1ccc(CN(C)C[C@@H]2OCCCC[C@@H](C)Oc3ccc(NC(=O)Nc4ccccc4)cc3C(=O)N([C@H](C)CO)C[C@H]2C)cc1,.,-,-,-
CO[C@@H]1CN(C)C(=O)c2ccc(NC(=O)Nc3ccccc3)cc2OC[C@@H](C)N(C(C)=O)C[C@H]1C,-,26,-,-
Cc1ccc(N2CC(C(=O)NCc3nnnn3-c3ccc(C)c(C)c3)CC2=O)cc1 (stereo not drawn),-,-,.,-
O=C(NCc1nc2ccccc2[nH]1)C1=C[C@H](c2ccc(C(F)(F)F)cc2)C[C@H](OCCCCO)O1,-,21,-,-
SMILES,S100A4 MyoIIA,DENV2 CPE,E-selectin induc,Xi reactivation
CC(C)(C)c1ccc(NC(=O)N2CCCN(c3ccc([N+](=O)[O-])cn3)CC2)cc1,-,-,76,-
CN1c2ccc(-c3ccccc3F)cc2[C@H]2[C@H](CCN2C(=O)c2cccc(F)c2)[C@H]1CO,.,-,-,-
COc1ccc(-c2[nH]ncc2CN2C[C@@H]3CCC[C@H]2C3)c(F)c1,-,-,-,-
COC(=O)[C@]1(CCS(=O)(=O)c2ccccc2)N=C(c2ccc(OCCCO)cc2)O[C@@H]1c1ccccc1,-,-,.,.
CO[C@H]1CN(C)C(=O)c2cc(NC(=O)Nc3ccc(Cl)cc3)ccc2OC[C@H](C)N(C)C[C@@H]1C,-,50.1,-,-
O[C@H]1C[C@H](c2ccc(Cl)cc2)N(Cc2cccs2)C[C@@H]1n1cc(-c2ccc(F)cc2)nn1,-,-,-,-
O=C(O)COCC(=O)Nc1ccc2c(c1)ncn2CCc1ccccc1,-,-,-,-
COc1ccc(C(C)=O)cc1Cn1c(C)c(C(=O)NCCC#N)sc1=O,-,71,.,-
O=C(CCN1CCCCC1)N[C@H]1CC[C@@H](CCNS(=O)(=O)c2ccc(F)cc2)O[C@H]1CO,-,25.3,-,-
CCCCCCN1C[C@H](O)[C@@H](n2cc(-c3ccc(F)cc3)nn2)C[C@@H]1c1ccccc1,-,?,-,-
Cc1cc(C)cc(OCC(=O)Nc2cc(C)on2)c1,-,-,-,-
Cc1noc(C)c1NC(=O)N(C)C[C@@H]1Oc2c(NC(=O)CCCCCC(=O)Nc3ccccc3N)cccc2C(=O)N([C@@H](C)CO)C[C@@H]1C,-,-,-,-
COc1cc(/C=C/C(=O)OCC(=O)Nc2cc(S(=O)(=O)N3CCCCC3)ccc2C)ccc1O,-,21.6,.,-
O=C(NCCc1ccc(Cl)cc1)c1ccc2c(c1)OCO2,-,-,-,-
CCCC(=O)OCCNc1cc(Sc2nccn2C)c2nonc2c1[N+](=O)[O-],.,.,.,22.6
O=S(=O)(c1ccccc1F)N1CC[C@@H]2[C@@H](CO)Nc3ccc(-c4ccccc4)cc3[C@@H]21,-,-,-,-
OCc1cccc[n+]1CCc1ccccc1,-,-,-,-
O=C(NC1CCCCC1)N[C@@H]1CC[C@@H](CCNS(=O)(=O)c2ccc(F)cc2)O[C@H]1CO,-,-,-,-
COc1ccc(S(=O)(=O)N(C)C[C@H]2Oc3ccc(NC(=O)c4ccncc4)cc3C(=O)N([C@@H](C)CO)C[C@H]2C)cc1,-,-,-,-
Cc1nc2ccc(NC(=O)c3nn(CC(C)C)c(=O)c4ccccc34)cc2s1,-,-,.,-
Cc1nc(N2CCN(c3ccccn3)CC2)c2c(C)c(C(=O)Nc3ccc(F)cc3F)sc2n1,-,-,-,-
Cc1cccc(NC(=O)C(=O)N/N=C/c2ccncc2)c1,-,-,.,-
N#CCCN(C(=O)COC(=O)CCC(=O)c1ccc(F)cc1)c1ccccc1,-,-,-,-
